ChEMBL document CHEMBL4689842, “EUbOPEN Chemogenomics Library wave 1” (2021)

System: Fibroblast
Experiment: Multiplex assay against human fibroblast
Format: toxicity, cell-based
Outline: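 Cells were classed with CellPathfinder machine-learning gating, first as Hoechst high-intensity objects or normal cells, then (normal cells) as healthy, pyknosed or fragmented nuclei, and finally (pyknosed cells) as mitotic or apoptotic. Staining of live cells at seeding used Hoechst33342, BioTracker Green Microtubule Cytoskeleton Dye, MitoTracker Red and Annexin V Alexa Fluor 680, with imaging on a CQ1 microscope at 37°C and 5% CO2 after compound addition. Tubulin, mitochondrial-mass and membrane-permeability phenotypes are per cents of healthy-nucleus cells.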

[1] = 12 h, 1 µM, compound concentration 1 uM, replicate 1
[2] = 12 h, 1 µM, compound concentration 1 uM, replicate 2
[3] = 12 h, 10 µM, compound concentration 10 uM, replicate 1
[4] = 12 h, 10 µM, compound concentration 10 uM, replicate 2
[5] = 24 h, 1 µM, compound concentration 1 uM, replicate 1
[6] = 24 h, 1 µM, compound concentration 1 uM, replicate 2
[7] = 24 h, 10 µM, compound concentration 10 uM, replicate 1
[8] = 24 h, 10 µM, compound concentration 10 uM, replicate 2

Structure (SMILES): COc1cccc2cc(-c3nc([C@H]4CC[C@H](C(=O)O)CC4)n4ncnc(N)c34)[nH]c12 [OSI-027]
- Population Apoptotic (%) [1]: 58%
- Population Fragmented Nuclei (%) [1]: 47%
- Population Healthy Nuclei (%) [1]: 40%
- Population Hoechst High Intensity Objects (%) [1]: 28%
- Population Membrane Permeable-Phenotype (%) [1]: 5%
- Population Mitochondria Different-Phenotype (%) [1]: 0%
- Population Mitotic Cells (%) [1]: 41%
- Population Normal (%) [1]: 71%
- Population Pyknosed Nuclei (%) [1]: 11%
- Population Tubulin-Different-Phenotype (%) [1]: 7%
- Total Cell Count [1]: 382
- Population Apoptotic (%) [2]: 57%
- Population Fragmented Nuclei (%) [2]: 68%
- Population Healthy Nuclei (%) [2]: 22%
- Population Hoechst High Intensity Objects (%) [2]: 26%
- Population Membrane Permeable-Phenotype (%) [2]: 25%
- Population Mitochondria Different-Phenotype (%) [2]: 18%
- Population Mitotic Cells (%) [2]: 42%
- Population Normal (%) [2]: 73%
- Population Pyknosed Nuclei (%) [2]: 9%
- Population Tubulin-Different-Phenotype (%) [2]: 31%
- Total Cell Count [2]: 98
- Population Apoptotic (%) [3]: 72%
- Population Fragmented Nuclei (%) [3]: 28%
- Population Healthy Nuclei (%) [3]: 56%
- Population Hoechst High Intensity Objects (%) [3]: 12%
- Population Membrane Permeable-Phenotype (%) [3]: 2%
- Population Mitochondria Different-Phenotype (%) [3]: 2%
- Population Mitotic Cells (%) [3]: 27%
- Population Normal (%) [3]: 87%
- Population Pyknosed Nuclei (%) [3]: 14%
- Population Tubulin-Different-Phenotype (%) [3]: 0%
- Total Cell Count [3]: 281
- Population Apoptotic (%) [4]: 20%
- Population Fragmented Nuclei (%) [4]: 65%
- Population Healthy Nuclei (%) [4]: 26%
- Population Hoechst High Intensity Objects (%) [4]: 31%
- Population Membrane Permeable-Phenotype (%) [4]: 18%
- Population Mitochondria Different-Phenotype (%) [4]: 12%
- Population Mitotic Cells (%) [4]: 80%
- Population Normal (%) [4]: 68%
- Population Pyknosed Nuclei (%) [4]: 8%
- Population Tubulin-Different-Phenotype (%) [4]: 6%
- Total Cell Count [4]: 88
- Population Apoptotic (%) [5]: 53%
- Population Fragmented Nuclei (%) [5]: 36%
- Population Healthy Nuclei (%) [5]: 50%
- Population Hoechst High Intensity Objects (%) [5]: 33%
- Population Membrane Permeable-Phenotype (%) [5]: 7%
- Population Mitochondria Different-Phenotype (%) [5]: 1%
- Population Mitotic Cells (%) [5]: 46%
- Population Normal (%) [5]: 66%
- Population Pyknosed Nuclei (%) [5]: 12%
- Population Tubulin-Different-Phenotype (%) [5]: 5%
- Total Cell Count [5]: 302
- Population Apoptotic (%) [6]: 16%
- Population Fragmented Nuclei (%) [6]: 68%
- Population Healthy Nuclei (%) [6]: 22%
- Population Hoechst High Intensity Objects (%) [6]: 34%
- Population Membrane Permeable-Phenotype (%) [6]: 6%
- Population Mitochondria Different-Phenotype (%) [6]: 13%
- Population Mitotic Cells (%) [6]: 83%
- Population Normal (%) [6]: 65%
- Population Pyknosed Nuclei (%) [6]: 8%
- Population Tubulin-Different-Phenotype (%) [6]: 13%
- Total Cell Count [6]: 103
- Population Apoptotic (%) [7]: 75%
- Population Fragmented Nuclei (%) [7]: 23%
- Population Healthy Nuclei (%) [7]: 64%
- Population Hoechst High Intensity Objects (%) [7]: 17%
- Population Membrane Permeable-Phenotype (%) [7]: 6%
- Population Mitochondria Different-Phenotype (%) [7]: 0%
- Population Mitotic Cells (%) [7]: 24%
- Population Normal (%) [7]: 82%
- Population Pyknosed Nuclei (%) [7]: 12%
- Population Tubulin-Different-Phenotype (%) [7]: 0%
- Total Cell Count [7]: 282
- Population Apoptotic (%) [8]: 33%
- Population Fragmented Nuclei (%) [8]: 60%
- Population Healthy Nuclei (%) [8]: 34%
- Population Hoechst High Intensity Objects (%) [8]: 33%
- Population Membrane Permeable-Phenotype (%) [8]: 17%
- Population Mitochondria Different-Phenotype (%) [8]: 11%
- Population Mitotic Cells (%) [8]: 66%
- Population Normal (%) [8]: 66%
- Population Pyknosed Nuclei (%) [8]: 6%
- Population Tubulin-Different-Phenotype (%) [8]: 11%
- Total Cell Count [8]: 75
